Measured values: ChEMBL document CHEMBL1143528, “Kinesin spindle protein (KSP) inhibitors. Part 1: The discovery of 3,5-diaryl-4,5-dihydropyrazoles as potent and selective inhibitors of the mitotic kinesin KSP” (Bioorg Med Chem Lett, 2005)

Biological target: T1, Kinesin-like protein KIF11 (Homo sapiens, UniProt P52732)
T1 sequence (P52732 whole entry): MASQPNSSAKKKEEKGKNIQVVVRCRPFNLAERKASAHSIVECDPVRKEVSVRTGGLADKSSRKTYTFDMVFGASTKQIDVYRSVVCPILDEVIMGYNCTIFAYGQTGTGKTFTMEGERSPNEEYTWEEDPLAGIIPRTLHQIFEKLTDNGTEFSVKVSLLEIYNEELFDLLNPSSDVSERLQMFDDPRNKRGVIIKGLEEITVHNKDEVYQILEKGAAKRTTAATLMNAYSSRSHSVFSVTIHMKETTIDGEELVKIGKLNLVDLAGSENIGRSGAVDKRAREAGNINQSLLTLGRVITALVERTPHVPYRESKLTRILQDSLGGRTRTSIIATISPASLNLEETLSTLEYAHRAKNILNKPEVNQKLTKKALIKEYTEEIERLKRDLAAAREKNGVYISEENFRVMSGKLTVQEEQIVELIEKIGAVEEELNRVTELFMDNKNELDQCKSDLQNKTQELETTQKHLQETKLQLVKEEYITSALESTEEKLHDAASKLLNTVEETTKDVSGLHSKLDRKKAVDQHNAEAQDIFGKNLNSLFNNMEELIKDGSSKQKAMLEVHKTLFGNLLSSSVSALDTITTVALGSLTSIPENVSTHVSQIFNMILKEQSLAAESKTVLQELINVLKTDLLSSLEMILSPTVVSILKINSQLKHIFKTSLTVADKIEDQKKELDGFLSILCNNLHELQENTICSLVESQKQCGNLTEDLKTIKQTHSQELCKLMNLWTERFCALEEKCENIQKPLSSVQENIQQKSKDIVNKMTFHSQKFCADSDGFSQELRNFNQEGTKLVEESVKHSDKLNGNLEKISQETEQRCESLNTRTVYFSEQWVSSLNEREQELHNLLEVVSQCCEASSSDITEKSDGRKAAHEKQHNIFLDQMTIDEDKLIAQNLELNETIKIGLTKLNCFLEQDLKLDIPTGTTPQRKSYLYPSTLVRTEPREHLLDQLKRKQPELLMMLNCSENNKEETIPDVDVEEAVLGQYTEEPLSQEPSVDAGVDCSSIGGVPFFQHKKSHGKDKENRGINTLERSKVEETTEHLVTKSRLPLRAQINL
Assay: In vitro inhibitory concentration towards kinesin spindle protein activity of ATP hydrolysis in the presence of microtubules measured by ATPase assay (n=3)

IC50 [µM]	Structure (SMILES)
3.1	CNC(=O)N1N=C(c2cc(F)ccc2F)CC1c1ccccc1 (configuration not stated)
1.1	CC(C)C(=O)N1N=C(c2ccccc2Cl)CC1c1cccc(O)c1 (configuration not stated)
0.026	CC(=O)N1N=C(c2cc(F)ccc2F)C[C@H]1c1cccc(O)c1
3.6	CC(=O)N1N=C(c2ccccc2F)CC1c1ccccc1 (configuration not stated)
0.084	CN(C)C(=O)N1N=C(c2cc(F)ccc2F)CC1c1ccccc1 (configuration not stated)
> 50	CN1N=C(c2ccccc2Cl)CC1c1cccc(O)c1 (configuration not stated)
0.094	CC(=O)N1N=C(c2cc(F)ccc2F)CC1c1ccccc1 (configuration not stated)
1.8	CS(=O)(=O)N1N=C(c2cc(F)ccc2F)CC1c1ccccc1 (configuration not stated)
23.3	CC(=O)N1N=C(c2ccccc2Br)CC1c1ccccc1 (configuration not stated)
6.9	CC(=O)N1N=C(c2ccccc2)CC1c1cccc(O)c1 (configuration not stated)
10	CCOC(=O)C1=C(C)NC(=S)N[C@H]1c1cccc(O)c1 [S-MENASTROL]

Second part, the compound before the results:

Structure (SMILES)	IC50 [µM]
CC(=O)N1N=C(c2c(F)cccc2F)CC1c1ccccc1 (configuration not stated)	10.9
CC(=O)N1N=C(c2ccccc2)CC1c1ccccc1 (configuration not stated)	> 50
CC(=O)N1N=C(c2ccccc2C)CC1c1ccccc1 (configuration not stated)	46.2
CC(=S)N1N=C(c2cc(F)ccc2F)CC1c1ccccc1 (configuration not stated)	0.25
CC(=O)N1N=C(c2cc(F)ccc2F)CC1c1cccs1 (configuration not stated)	1.8
O=C(c1ccccc1)N1N=C(c2ccccc2Cl)CC1c1cccc(O)c1 (configuration not stated)	13.5
CC(=O)N1N=C(c2ccccc2Cl)CC1c1ccccc1 (configuration not stated)	3.6
CC(=O)N1N=C(c2ccc(Cl)cc2)CC1c1ccccc1 (configuration not stated)	> 50
CC(=O)N1N=C(c2cc(F)ccc2F)CC1c1cccc(O)c1 (configuration not stated)	0.051
CC(=O)N1N=C(c2ccccc2Cl)CC1c1cccc(O)c1 (configuration not stated)	0.45
COC(=O)N1N=C(c2ccccc2Cl)CC1c1cccc(O)c1 (configuration not stated)	> 50
CCC(=O)N1N=C(c2ccccc2Cl)CC1c1cccc(O)c1 (configuration not stated)	1.2
NCCCC(=O)N1N=C(c2ccccc2Cl)CC1c1cccc(O)c1 (configuration not stated)	6
CC(=O)N1N=C(c2ccc(Cl)cc2Cl)CC1c1ccccc1 (configuration not stated)	37.6
CC(C)(C)C(=O)N1N=C(c2ccccc2Cl)CC1c1cccc(O)c1 (configuration not stated)	0.46
CC(=O)N1N=C(c2cccc(Cl)c2)CC1c1ccccc1 (configuration not stated)	9.8
CC(=O)N1N=C(c2cccc(F)c2F)CC1c1ccccc1 (configuration not stated)	12.7
COc1ccccc1C1=NN(C(C)=O)C(c2ccccc2)C1 (configuration not stated)	> 50
CC(=O)N1N=C(c2cc(F)cc(F)c2)CC1c1ccccc1 (configuration not stated)	> 5
CC(=O)N1N=C(c2ccccc2C(F)(F)F)CC1c1ccccc1 (configuration not stated)	> 50

Biological target: T2, Caspase-3 (Homo sapiens, UniProt P42574)
T2 sequence (P42574 whole entry): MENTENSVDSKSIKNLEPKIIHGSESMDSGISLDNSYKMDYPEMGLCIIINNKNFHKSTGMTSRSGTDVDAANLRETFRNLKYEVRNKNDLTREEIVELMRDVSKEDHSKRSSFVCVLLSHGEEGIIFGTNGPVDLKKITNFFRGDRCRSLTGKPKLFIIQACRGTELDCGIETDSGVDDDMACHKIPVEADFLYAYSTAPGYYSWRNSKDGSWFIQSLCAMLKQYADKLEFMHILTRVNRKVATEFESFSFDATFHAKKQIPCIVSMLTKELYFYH
Assay: Inhibitory concentration towards caspase-3 induction in human A2780 ovarian carcinoma cells
Format: functional, cell-based
Outline: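 A2780 human ovarian carcinoma cells were treated with compound. Caspase-3 activation, used as an apoptosis marker, was then measured in cell lysates with a fluorescent kit that reads release of the AFC fluorophore from DEVD-AFC substrate. The value is a concentration giving 50% of caspase-3 induction.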

IC50 [µM]	Structure (SMILES)
0.015	CC(=O)N1N=C(c2cc(F)ccc2F)C[C@H]1c1cccc(O)c1
